Experiments:
Format in all cases: functional
[1] = system: IGROV-1; experiment: Antiproliferative activity against human IGROV1 cells after 48 hrs by sulforhodamine B assay; conditions: IGROV-1, 48 h; for TGI: read-out: pTGI (converted)
Procedure, shortened: (§1)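 Cells grown in RPMI 1640 with 5% FBS and 2 mM L-glutamine, plated at 5000–40,000 cells/well and preincubated 24 h at 37 °C, 5% CO2. Five drug concentrations (10-fold or ½-log dilutions from DMSO stocks) applied for 48 h. TCA-fixed (final 10% adherent, 16% suspension), SRB-stained, A515 read. Growth versus time-zero and control wells gave GI50, TGI, LC50.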

[2] = system: SK-MEL-2; experiment: Antiproliferative activity against human SK-MEL-2 cells after 48 hrs by sulforhodamine B assay; conditions: SK-MEL-2, 48 h; for TGI: read-out: pTGI (converted); procedure, shortened: as §1
[3] = system: BT-549; experiment: Antiproliferative activity against human BT549 cells after 48 hrs by sulforhodamine B assay; conditions: BT-549, 48 h; procedure, shortened: as §1

SMILES | GI50 [1] [µM] | LC50 [1] [µM] | TGI [1] [µM] | GI50 [2] [µM] | LC50 [2] [µM] | TGI [2] [µM] | GI50 [3] [µM] | CC50 ([3]; read-out: pLC50 (the source's name) (converted)) [µM] | TGI ([3]; read-out: pTGI (converted)) [µM]
CN1CCN(CCCn2c(=O)c3sc4ncccc4c3n3nnc(-c4ccccc4)c23)CC1 | 5.89 | 32.4 | 13.8 | 8.71 | 31.6 | 16.6 |  |  | 
O=C(CCCn1c(=O)c2sc3ncccc3c2n2nnc(-c3ccccc3)c12)NCCc1c[nH]cn1 | 9.55 | 75.9 | 27.5 | 17.8 | 85.1 | 38.9 |  |  | 
O=C(CCCn1c(=O)c2sc3ccccc3c2n2nnc(-c3ccccc3)c12)NCCc1c[nH]cn1 |  |  |  |  |  |  | 17.4 | > 100 | 41.7
